How the values were obtained:
[1] = test system: chloroquine-resistant P. falciparum Dd2 parasites; assay: SYBR Green I dose–response assay against Dd2 parasites; type: cell-based; conditions: Plasmodium falciparum, DD2, read-out: EC50 Dd2, chloroquine-resistant P. falciparum Dd2, three or more independent experiments
In short: (§1)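 Dose–response EC50 values, each from three or more independent experiments. Dd2 and 3D7 runs use chloroquine as comparator. The selectivity index is calculated as HepG2 EC50 divided by Dd2 EC50.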

[2] = test system: wild-type P. falciparum 3D7 cells; assay: dose–response assay against 3D7 cells; type: cell-based; conditions: Plasmodium falciparum, 3D7, read-out: EC50 3D7
In short: as §1

[3] = test system: HepG2 (liver hepatocellular carcinoma) cells; assay: HepG2; type: cell-based, human; conditions: for selectivity index (SI): HepG2 EC50/EC50 Dd2 cells; for EC50: Homo sapiens, HepG2, read-out: EC50 HepG2
In short: as §1

CCN(CC)CCCC(C)Nc1ccnc2cc(Cl)ccc12 (centres unmarked) [Chloroquine, reference compound]
EC50 [1]: 0.19 µM | EC50 [2]: 0.017 µM

CC[C@]12CCCN3CCc4c(n(c5ccccc45)[C@@](O)(C(=O)OC)C1)[C@@H]32 [Compound 1, Vincamine, reference compound]
EC50 [1]: > 50 µM | EC50 [2]: > 50 µM

CC[C@@]12C=C(C(=O)OC)n3c(c(c4ccccc43)CCNCCC1)[C@@H]2c1ccc(O)cc1 [Compound 18, Methyl (11S,19S)-11-ethyl-19-(4-hydroxyphenyl)-8,15-diazatetracyclo[9.6.2.0^2,7.0^8,18]nonadeca-1(18),2(7),3,5,9-pentaene-9-carboxylate]
EC50 [1]: 10.8 ± 2.93 µM

CC[C@@]12C=C(C(=O)OC)n3c(c(c4ccccc43)CCN(/C=C/C(=O)OC)CCC1)[C@@H]2c1ccc(OC(C)=O)cc1 [Compound 19, Methyl (11S,19S)-19-[4-(acetyloxy)phenyl]-11-ethyl-15-[(1E)-3-methoxy-3-oxoprop-1-en-1-yl]-8,15-diazatetracyclo[9.6.2.0^2,7.0^8,18]nonadeca-1(18),2(7),3,5,9-pentaene-9-carboxylate]
EC50 [1]: 6.11 ± 1.56 µM

CC[C@@]12C=C(C(=O)OC)n3c(c(c4ccccc43)CCN(C(C)=O)CCC1)[C@@H]2c1ccc(O)cc1 [Compound 20, methyl (11S,19S)-15-acetyl-11-ethyl-19-(4-hydroxyphenyl)-8,15-diazatetracyclo[9.6.2.0^2,7.0^8,18]nonadeca-1(18),2(7),3,5,9-pentaene-9-carboxylate]
EC50 [1]: > 20 µM | EC50 [2]: 12 ± 3.4 µM

CC[C@@]12C=C(C(=O)OC)n3c(c(c4ccccc43)CCN(C(=O)c3ccc(OC)nc3)CCC1)[C@@H]2c1ccc(O)cc1 [Compound 21, methyl (11S,19S)-11-ethyl-19-(4-hydroxyphenyl)-15-(6-methoxypyridine-3-carbonyl)-8,15-diazatetracyclo[9.6.2.0^2,7.0^8,18]nonadeca-1(18),2(7),3,5,9-pentaene-9-carboxylate]
EC50 [1]: 0.63 ± 0.12 µM | EC50 [2]: 1.33 ± 0.18 µM

CC[C@@]12C=C(C(=O)OC)n3c(c(c4ccccc43)CCN(C(=O)COCCOCCOC)CCC1)[C@@H]2c1ccc(O)cc1 [Compound 22, methyl (11S,19S)-11-ethyl-19-(4-hydroxyphenyl)-15-{2-[2-(2-methoxyethoxy)ethoxy]acetyl}-8,15-diazatetracyclo[9.6.2.0^2,7.0^8,18]nonadeca-1(18),2(7),3,5,9-pentaene-9-carboxylate]
EC50 [1]: 4.1 ± 0.55 µM

CC[C@@]12C=C(C(=O)OC)n3c(c(c4ccccc43)CCN(C(=O)C3CCCCC3)CCC1)[C@@H]2c1ccc(O)cc1 [Compound 23, methyl (11S,19S)-15-cyclohexanecarbonyl-11-ethyl-19-(4-hydroxyphenyl)-8,15-diazatetracyclo[9.6.2.0^2,7.0^8,18]nonadeca-1(18),2(7),3,5,9-pentaene-9-carboxylate]
EC50 [1]: 2.53 ± 0.34 µM

CC[C@@]12C=C(C(=O)OC)n3c(c(c4ccccc43)CCN(C(=O)c3ccc(C(F)(F)F)cc3)CCC1)[C@@H]2c1ccc(O)cc1 [Compound 24, methyl (11S,19S)-11-ethyl-19-(4-hydroxyphenyl)-15-[4-(trifluoromethyl)benzoyl]-8,15-diazatetracyclo[9.6.2.0^2,7.0^8,18]nonadeca-1(18),2(7),3,5,9-pentaene-9-carboxylate]
EC50 [1]: 1.54 ± 0.004 µM

CC[C@@]12C=C(C(=O)OC)n3c(c(c4ccccc43)CCN(C(=O)c3cccnc3)CCC1)[C@@H]2c1ccc(O)cc1 [Compound 25, methyl (11S,19S)-11-ethyl-19-(4-hydroxyphenyl)-15-(pyridine-3-carbonyl)-8,15-diazatetracyclo[9.6.2.0^2,7.0^8,18]nonadeca-1(18),2(7),3,5,9-pentaene-9-carboxylate]
EC50 [1]: 0.55 ± 0.07 µM | EC50 [2]: 2.25 ± 0.4 µM | selectivity index (SI) [3]: >45 | EC50 [3]: > 25 µM

CC[C@@]12C=C(C(=O)OC)n3c(c(c4ccccc43)CCN(C(=O)c3ccco3)CCC1)[C@@H]2c1ccc(O)cc1 [Compound 26, methyl (11S,19S)-11-ethyl-15-(furan-2-carbonyl)-19-(4-hydroxyphenyl)-8,15-diazatetracyclo[9.6.2.0^2,7.0^8,18]nonadeca-1(18),2(7),3,5,9-pentaene-9-carboxylate]
EC50 [1]: 2.48 ± 0.33 µM | EC50 [2]: 1.8 ± 0.36 µM | selectivity index (SI) [3]: >10 | EC50 [3]: > 25 µM

CC[C@@]12C=C(C(=O)OC)n3c(c(c4ccccc43)CCN(C(=O)c3cncnc3)CCC1)[C@@H]2c1ccc(O)cc1 [Compound 27, methyl (11S,19S)-11-ethyl-19-(4-hydroxyphenyl)-15-(pyrimidine-5-carbonyl)-8,15-diazatetracyclo[9.6.2.0^2,7.0^8,18]nonadeca-1(18),2(7),3,5,9-pentaene-9-carboxylate]
EC50 [1]: 0.73 ± 0.11 µM | EC50 [2]: 1.99 ± 0.3 µM | selectivity index (SI) [3]: >34 | EC50 [3]: > 25 µM

CC[C@@]12C=C(C(=O)OC)n3c(c(c4ccccc43)CCN(C(=O)c3ccno3)CCC1)[C@@H]2c1ccc(O)cc1 [Compound 28, methyl (11S,19S)-11-ethyl-19-(4-hydroxyphenyl)-15-(1,2-oxazole-5-carbonyl)-8,15-diazatetracyclo[9.6.2.0^2,7.0^8,18]nonadeca-1(18),2(7),3,5,9-pentaene-9-carboxylate]
EC50 [1]: 2.14 ± 0.36 µM | EC50 [2]: 0.97 ± 0.03 µM | selectivity index (SI) [3]: >11 | EC50 [3]: > 25 µM

CC[C@@]12C=C(C(=O)OC)n3c(c(c4ccccc43)CCN(C(=O)c3ccc[nH]3)CCC1)[C@@H]2c1ccc(O)cc1 [Compound 29, methyl (11S,19S)-11-ethyl-19-(4-hydroxyphenyl)-15-(1H-pyrrole-2-carbonyl)-8,15-diazatetracyclo[9.6.2.0^2,7.0^8,18]nonadeca-1(18),2(7),3,5,9-pentaene-9-carboxylate]
EC50 [1]: 2.98 ± 0.4 µM | EC50 [2]: 3.18 ± 0.07 µM

CC[C@@]12C=C(C(=O)OC)n3c(c(c4ccccc43)CCN(C(=O)c3ccncc3)CCC1)[C@@H]2c1ccc(O)cc1 [Compound 31, methyl (11S,19S)-11-ethyl-19-(4-hydroxyphenyl)-15-(pyridine-4-carbonyl)-8,15-diazatetracyclo[9.6.2.0^2,7.0^8,18]nonadeca-1(18),2(7),3,5,9-pentaene-9-carboxylate]
EC50 [1]: 5.9 ± 0.26 µM

CC[C@@]12C=C(C(=O)OC)n3c(c(c4ccccc43)CCN(C(=O)c3cncc(Cl)c3)CCC1)[C@@H]2c1ccc(O)cc1 [Compound 32, methyl (11S,19S)-15-(5-chloropyridine-3-carbonyl)-11-ethyl-19-(4-hydroxyphenyl)-8,15-diazatetracyclo[9.6.2.0^2,7.0^8,18]nonadeca-1(18),2(7),3,5,9-pentaene-9-carboxylate]
EC50 [1]: 0.49 ± 0.1 µM | EC50 [2]: 2.22 ± 0.34 µM | selectivity index (SI) [3]: >51 | EC50 [3]: > 25 µM

CC[C@@]12C=C(C(=O)OC)n3c(c(c4ccccc43)CCN(C(=O)c3ccccc3)CCC1)[C@@H]2c1ccc(O)cc1 [Compound 34, methyl (11S,19S)-15-benzoyl-11-ethyl-19-(4-hydroxyphenyl)-8,15-diazatetracyclo[9.6.2.0^2,7.0^8,18]nonadeca-1(18),2(7),3,5,9-pentaene-9-carboxylate]
EC50 [1]: 2.95 ± 1.14 µM | EC50 [2]: 6.6 ± 1.06 µM

Reference: article PMC8359148 (ACS Omega, 2021)
